In data set [1] the test system is SK-MEL-28. As to the kind of experiment: Cytotoxicity against human SK-MEL-28 cells expressing B-raf V600E mutant after 48 hrs by hexosaminidase assay. It is filed as functional, cell-based. Summed up:
(§1)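 SK-MEL-28 or B16/F10 cells plated in 96-well plates, grown overnight, then treated with 0–50 µM compound for 48 h. Cells washed with PBS, given hexosaminidase substrate for 30 min at 37 °C, then developer. Absorbance read at 405 nm. Percent viability = treated/control absorbance × 100.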

The test system of data set [2] is M14. Kind of data set: Cytotoxicity against human M14 cells assessed as cell viability at 100 uM after 48 hrs by CellTiter-Glo luminescence assay. Format: functional, cell-based. Summed up: (§2)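 M14 cells, 1250 per well, in serum-free DMEM. Compounds given in 10-point 1:3 dilution series starting at 100 µM; controls were gefitinib, doxorubicin and ionomycin. Incubated at 37 °C, 5% CO2. CellTiter-Glo luminescence read at 4, 24, 48 and 72 h. Viability normalized to media-only wells and 1% DMSO-treated wells.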
(In general: ATP-based viability assays read luminescence as a measure of living cells.)

The target in data set [3] is Histone deacetylase 2 (Homo sapiens) (UniProt Q92769). As to the kind of experiment: Inhibition of HDAC2 (unknown origin) up to 100 uM.
Histone deacetylase 2 (Homo sapiens), sequence (Q92769 whole entry): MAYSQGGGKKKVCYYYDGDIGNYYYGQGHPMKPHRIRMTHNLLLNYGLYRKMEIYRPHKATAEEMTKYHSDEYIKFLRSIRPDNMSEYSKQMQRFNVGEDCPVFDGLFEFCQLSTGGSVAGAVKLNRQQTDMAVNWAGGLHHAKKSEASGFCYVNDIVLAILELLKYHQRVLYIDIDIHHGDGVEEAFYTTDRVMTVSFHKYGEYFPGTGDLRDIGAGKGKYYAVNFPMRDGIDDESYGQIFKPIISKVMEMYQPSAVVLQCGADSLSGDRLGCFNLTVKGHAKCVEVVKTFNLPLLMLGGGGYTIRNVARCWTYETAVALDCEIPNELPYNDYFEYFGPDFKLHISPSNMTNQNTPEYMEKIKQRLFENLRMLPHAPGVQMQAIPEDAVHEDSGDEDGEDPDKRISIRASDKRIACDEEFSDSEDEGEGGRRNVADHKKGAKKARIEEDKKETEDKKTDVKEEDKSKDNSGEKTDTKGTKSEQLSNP
In data set [4] the test system is M14. Kind of data set: Cytotoxicity against human M14 cells assessed as cell viability at 100 uM after 24 hrs by CellTiter-Glo luminescence assay. It is filed as functional, cell-based. Summed up: as §2
Data set [5] addresses Histone deacetylase 1 (Homo sapiens) (UniProt Q13547). Kind of data set: Inhibition of HDAC1 (unknown origin) up to 100 uM.
Data set [6] has as its system B16-F10. Kind of data set: (§3) Cytotoxicity against mouse B16F10 cells expressing p53 mutant after 48 hrs by hexosaminidase assay. It is filed as functional, cell-based. Put shortly:
as §1

The nature of data set [7]: as §3. It is filed as functional, cell-based. To be noted: B16-F10, 48 h. Put shortly: as §1
The target of data set [8] is T1, Protein deacetylase HDAC6 (Homo sapiens) (UniProt Q9UBN7).
T1 sequence (whole entry): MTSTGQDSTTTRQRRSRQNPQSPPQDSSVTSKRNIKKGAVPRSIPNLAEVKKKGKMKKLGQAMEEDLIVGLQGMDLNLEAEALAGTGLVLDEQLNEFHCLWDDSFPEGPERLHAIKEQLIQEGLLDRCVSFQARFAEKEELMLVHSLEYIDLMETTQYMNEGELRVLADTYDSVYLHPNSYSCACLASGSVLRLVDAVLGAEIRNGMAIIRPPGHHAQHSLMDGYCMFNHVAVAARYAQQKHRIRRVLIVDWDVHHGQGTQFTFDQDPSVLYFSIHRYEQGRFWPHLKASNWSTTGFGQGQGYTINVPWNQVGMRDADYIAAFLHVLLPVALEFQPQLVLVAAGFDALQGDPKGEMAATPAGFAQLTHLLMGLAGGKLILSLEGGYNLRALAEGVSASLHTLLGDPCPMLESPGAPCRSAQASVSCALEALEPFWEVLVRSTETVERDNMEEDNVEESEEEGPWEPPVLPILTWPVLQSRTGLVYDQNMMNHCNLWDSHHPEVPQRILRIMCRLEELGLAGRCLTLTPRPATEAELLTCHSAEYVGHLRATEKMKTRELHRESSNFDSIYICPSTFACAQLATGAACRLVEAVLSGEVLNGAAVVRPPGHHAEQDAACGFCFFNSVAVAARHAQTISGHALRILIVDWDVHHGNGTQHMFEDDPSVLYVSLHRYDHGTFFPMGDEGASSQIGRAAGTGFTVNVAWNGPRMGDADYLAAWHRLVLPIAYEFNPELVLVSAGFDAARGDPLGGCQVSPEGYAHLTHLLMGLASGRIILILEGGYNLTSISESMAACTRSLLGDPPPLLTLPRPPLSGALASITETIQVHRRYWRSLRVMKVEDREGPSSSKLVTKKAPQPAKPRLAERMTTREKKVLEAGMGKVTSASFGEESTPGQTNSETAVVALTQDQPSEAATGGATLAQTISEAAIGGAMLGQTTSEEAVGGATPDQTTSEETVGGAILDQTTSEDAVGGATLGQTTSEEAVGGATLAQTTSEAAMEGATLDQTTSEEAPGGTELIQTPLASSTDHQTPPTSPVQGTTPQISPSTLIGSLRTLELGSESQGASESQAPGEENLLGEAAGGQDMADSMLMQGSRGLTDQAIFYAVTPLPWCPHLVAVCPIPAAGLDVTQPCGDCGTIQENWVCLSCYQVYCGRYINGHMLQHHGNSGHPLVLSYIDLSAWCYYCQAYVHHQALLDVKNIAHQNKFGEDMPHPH
As to the kind of experiment: Inhibition of HDAC6 (unknown origin) up to 100 uM.

The subject of data set [9] is M14. As to the kind of experiment: Cytotoxicity against human M14 cells assessed as cell viability at 100 uM after 4 hrs by CellTiter-Glo luminescence assay. It is filed as functional, cell-based. Summed up: as §2
Data set [10] has as its system M14. Kind of data set: Cytotoxicity against human M14 cells after 72 hrs by CellTiter-Glo luminescence assay. Format: functional, cell-based. The conditions noted are these: for IC50: M14, 72 h. Put shortly: (§4)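 1250 cells per well in serum-free medium (F12 for CHO-K1 and A549, DMEM for M14). Compounds given as 10-point 1:3 serial dilutions from a 300 µM stock, plus a gefitinib control. Incubated 72 h at 37 °C, 5% CO2. CellTiter-Glo added for 15 min at room temperature, then luminescence read. Viability normalized to media-only wells (0%) and 1% DMSO wells (100%). Run in triplicate.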

The nature of data set [11]: Cytotoxicity against CHOK1 cells at 100 uM after 72 hrs by CellTiter-Glo luminescence assay. It is filed as cell-based, Cricetulus griseus. The conditions noted are these: chinese hamster, CHO-K1 cells; read-out: INH. Summed up:
as §4

Data set [12] relates to A549. Kind of data set: Cytotoxicity against human A549 cells at 100 uM after 72 hrs by CellTiter-Glo luminescence assay. It is filed as functional. The conditions noted are these: A549, 72 h. Put shortly:
as §4

In data set [13] the test system is M14. Kind of data set: Cytotoxicity against human M14 cells at 100 uM after 72 hrs by CellTiter-Glo luminescence assay. Format: functional. To be noted: M14, 72 h. Summed up:
as §4

A short description of data set [14]: Cytotoxicity against human M249 cells expressing B-raf V600E mutant. It is filed as functional, cell-based.
Data set [15] is described as follows: Cytotoxicity against human M238 cells expressing B-raf V600E mutant. Format: functional, cell-based.
In data set [16] the test system is M14. Kind of data set: Cytotoxicity against human M14 cells expressing […] mutant. Format: functional, cell-based.
A short description of data set [17]: Cytotoxicity against human M229 cells expressing B-raf V600E mutant. It is filed as functional, cell-based.
Data set [18] has as its system SK-MEL-28. Kind of data set: Cytotoxicity against human SK-MEL-28 cells expressing B-raf V600E mutant. It is filed as functional, cell-based.
Data set [19] in a line: Cytotoxicity against human M262 cells expressing B-raf V600E mutant. It is filed as functional, cell-based.
The nature of data set [20]: Cytotoxicity against human M321 cells expressing B-raf V600E mutant. Format: functional, cell-based.
Data set [21] can be described thus: Cytotoxicity against human M263 cells expressing B-raf V600E mutant. Format: functional, cell-based.
For data set [22], the system named is A549. Kind of data set: Cytotoxicity against human A549 cells after 72 hrs by CellTiter-Glo luminescence assay. The conditions noted are these: A549, 72 h. Format: functional, cell-based. Summed up:
as §4

The nature of data set [23]: Cytotoxicity against CHOK1 cells after 72 hrs by CellTiter-Glo luminescence assay. To be noted: Cricetulus griseus, CHO-K1, 72 h. It is filed as cell-based. Summed up:
as §4

The source of these data is ChEMBL document CHEMBL3232843, “Novel pyrrolidine diketopiperazines selectively inhibit melanoma cells via induction of late-onset apoptosis” (J Med Chem, 2014).

Activity calls are given as the source filed them. No cut-off for these calls is given here. Bounds are passed on as bounds.

In general, inhibition refers to how much of the control response was suppressed. In general, IC50 refers to the concentration needed to halve the response being measured. Low readings indicate higher potency, high ones lower potency.

Histone deacetylase 1 (Homo sapiens), sequence (Q13547 whole entry): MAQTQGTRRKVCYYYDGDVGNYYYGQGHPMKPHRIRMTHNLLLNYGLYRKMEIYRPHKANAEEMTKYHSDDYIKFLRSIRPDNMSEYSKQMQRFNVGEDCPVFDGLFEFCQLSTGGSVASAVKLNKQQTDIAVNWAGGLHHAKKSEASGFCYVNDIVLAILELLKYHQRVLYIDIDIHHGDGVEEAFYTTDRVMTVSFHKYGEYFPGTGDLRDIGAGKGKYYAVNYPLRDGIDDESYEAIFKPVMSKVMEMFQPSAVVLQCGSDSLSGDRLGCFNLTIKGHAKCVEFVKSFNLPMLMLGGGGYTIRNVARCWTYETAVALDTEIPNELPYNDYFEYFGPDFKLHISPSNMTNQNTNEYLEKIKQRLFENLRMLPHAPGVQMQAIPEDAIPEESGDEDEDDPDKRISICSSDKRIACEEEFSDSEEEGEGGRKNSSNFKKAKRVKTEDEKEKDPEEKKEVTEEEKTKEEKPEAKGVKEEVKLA

Turning to `O=C1NC[C@H](Cc2ccccc2)N(C[C@@H]2CCCN2C[C@H](Cc2ccccc2)N2C[C@H](Cc3ccc(O)cc3)N(CCC34CC5CC(CC(C5)C3)C4)C(=O)C2=O)C1=O`, the inhibition result in data set [1], in [6] and in [10] was “Dose-dependent effect” throughout. Further, the result in [2] and in data set [4] was Active. In addition, the inhibition entry in [3], in data set [5] and in data set [8] was “inactive” each time. Besides, the figures for the IC50 in data set [7] and in data set [10] were 1150 nM and 750 nM, respectively. For the same compound, in data set [9], the outcome was inactive.

Regarding `CCC[C@@H]1CNC(=O)C(=O)N1C[C@@H]1CCCN1C[C@H](Cc1ccc(O)cc1)N1C[C@@H](Cc2ccc(O)cc2)N(CC2CCCC2)C(=O)C1=O`, in data set [11], the cytotoxicity at 72 h, 100 µM was determined as 7%. The inhibition at 100 µM in data set [12] worked out at 5%; in [13], 3%.

Take `CCCS(=O)(=O)Nc1ccc(F)c(C(=O)c2c[nH]c3ncc(-c4ccc(Cl)cc4)cc23)c1F` [VEMURAFENIB]: the IC50 turned out to be 100 nM in data set [14]; 100 nM in data set [15]; 150 nM in data set [16]; 100 nM in [17]; 100 nM in data set [18]; 100 nM in data set [19]. The IC50 in data set [20] and in [21] was 100 nM each time.

As to `CCC[C@@H]1CNC(=O)C(=O)N1C[C@@H]1CCCN1C[C@@H](Cc1ccc(O)cc1)N1C[C@H](Cc2ccc(O)cc2)N(CC(CC)c2ccccc2)C(=O)C1=O` (some centres undefined), the cytotoxicity at 72 h, 100 µM in data set [11] was 48%. The inhibition at 100 µM is 4% in [12] and 7% in [13].

`CCC[C@@H]1CNC(=O)C(=O)N1C[C@@H]1CCCN1C[C@@H](Cc1ccc(O)cc1)N1C[C@@H](Cc2ccc(O)cc2)N(CC2CCCC2)C(=O)C1=O`: the cytotoxicity at 72 h, 100 µM in data set [11] is 11%. For the same compound, the inhibition at 100 µM in data set [12] stood at 14%; in data set [13], 25%.

As for `CCC[C@@H]1CNC(=O)C(=O)N1C[C@@H]1CCCN1C[C@H](Cc1ccc(O)cc1)N1C[C@H](Cc2ccc(O)cc2)N(CC(CC)c2ccccc2)C(=O)C1=O` (some centres undefined), the cytotoxicity at 72 h, 100 µM in [11] was found to be 27%. For the same compound, the inhibition at 100 µM in [12] was 0%; in data set [13], 10%.

For `CCC[C@H]1CNC(=O)C(=O)N1C[C@@H]1CCCN1C[C@@H](CC1CCCCC1)N1C[C@H](Cc2ccc(O)cc2)N(CCC23CC4CC(CC(C4)C2)C3)C(=O)C1=O`, the IC50 in data set [22], in [23] and in [10] was above 50000 nM throughout.
